Laboratory results from article PMC9748978 (RSC Advances, 2022).
Where two headings read alike, the source gives them in different places.

Legend:
[1] = compound, TG; cited from earlier work
[2] = format: in vitro ADME; settings: pig skin; for CUM – cumulative permeation mass / Q – the percentage of the applied dose after 24 h: 24 h; for CUM – cumulative permeation mass / Q – the percentage of the applied dose after 24 h / J SS – steady-state flux / K m – skin partition coefficient / L T – lag time / K P – permeability coefficient: solution in 70% ethanol; for steady-state flux (JSS): from ethanol solution
Method in brief: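 Pig abdominal skin in Franz cells with 8 cm3 PBS (pH 7.4) acceptor at 37.0 ± 0.5 °C, stirred 400 rpm. Donor: 1 cm3 of about 5% solution (about 0.05 g cm−3) in 70% ethanol, stoppered. Acceptor sampled (0.3 cm3, buffer replaced) at 0.5–24 h and assayed by HPLC. Jss is the slope of cumulative mass versus time, and lag time is the x-intercept. Kp, D and Km are calculated from these. Mean ± SD, ANOVA/Tukey.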

[3] = Accumulation in the skin after 24 h penetration; format: in vitro ADME, pig; settings: after 24 h of penetration from solution, porcine skin
Method in brief: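 Franz diffusion cells with porcine abdominal skin, PBS (pH 7.4) acceptor at 37.0 ± 0.5 °C. After 24 h penetration the skin was removed, rinsed in PBS pH 7.4, dried at room temperature, weighed, cut to the 1 cm2 diffusion area and minced. It was then extracted in methanol for 24 h at 4 °C, homogenized 3 min and centrifuged at 3500 rpm for 5 min. Supernatant was assayed by HPLC, expressed as μg IBU per g skin.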

Tack = format: physicochemical; settings: transdermal patch (cross-linked adhesive film containing the active ingredient)
Method in brief: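 Tested with a tensile testing machine per AFERA 4015. The patch has an acrylate copolymer adhesive matrix with the active substance added as an ethyl acetate solution, dosed on the basis of 200 mg per 140 cm2. It was coated at 250 μm on polyester film and cross-linked by UV after 10 min at 110 °C.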

[4] = n-octanol/water partition coefficient, shake flask method; format: physicochemical; settings: n-octanol–water, 25 °C
Method in brief: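 10 mg of compound was shaken with 5 ml n-octanol-saturated water and 5 ml water-saturated n-octanol, stirred 3 h at 25 °C, and the layers were separated. Aqueous concentration was measured by HPLC. Octanol-layer concentration was taken as total minus aqueous. log P = log C0 − log Cw.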

Solubility in water = format: physicochemical; settings: 25 °C, 24 h
[5] = format: in vitro ADME, pig; settings: from transdermal patch
[6] = Thermogravimetric analysis; format: physicochemical; settings: compound, TG
Method in brief: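 About 5 mg samples were heated from 25 to 1000 °C on a thermobalance under nitrogen (10 ml min−1) and under air (25 ml min−1). Onset decomposition temperature was read from TG curves and maximum decomposition temperature from DTG curves.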

| Molecule | T max (maximum decomposition temperature) [1] | T onset (the onset of the thermal degradation) [1] | CUM – cumulative permeation mass [2] | Q – the percentage of the applied dose after 24 h [2] | steady-state flux (JSS) [2] | J SS – steady-state flux [2] | K m – skin partition coefficient [2] | L T – lag time [2] | accumulation in the skin [3] | Tack (Tack) | log P [4] | Solubility in water (Solubility in water) | Solubility in water (as ibuprofen) (Solubility in water) | K P – permeability coefficient [2] | delay time (lag time) [5] | T max (maximum decomposition temperature) [6] | T onset (the onset of the thermal degradation) [6] |
| --- | --- | --- | --- | --- | --- | --- | --- | --- | --- | --- | --- | --- | --- | --- | --- | --- | --- |
| CC(C)Cc1ccc(C(C)C(=O)O)cc1 (racemic) [[IBU], (R,S)-Ibuprofen, reference compound] | 218.7 °C | 189.8 °C | 133.35 μg cm^−2 | 9.33% | 25.87 μg IBU per cm^2 h | 25.87 μg cm^−2 | 0.281 | 2.582 min | 725.49 ± 164.6184 μg IBU per g skin |  |  |  |  |  |  |  |  |
| CC(C)Cc1ccc(C(C)C(=O)[O-])cc1.[Na+] (stereo not drawn) [[IBU][Na], sodium ibuprofenate] |  |  |  |  |  |  |  |  |  | 0.05 N |  |  |  |  |  |  |  |
| CC(C)Cc1ccc(C(C)C(=O)O)cc1.CCCOC(=O)[C@@H](N)Cc1ccccc1 [[PheOPr][IBU], L-phenylalanine propyl ester ibuprofenate] | 210.4 °C | 157.0 °C | 454.86 μg cm^−2 | 15.80% | 28.01 μg IBU per cm^2 h | 28.01 μg cm^−2 | 0.200 | 1.705 min | 602.86 ± 76.98 μg IBU per g skin |  | +1.021 | 9.481 ± 0.066 g dm^−3 | 4.596 ± 0.161 g IBU per dm^3 | 5446.1 ×10⁻⁶ cm/s | about 1 h |  |  |
| CC(C)Cc1ccc(C(C)C(=O)O)cc1.CCCOC(=O)[C@@H](N)Cc1c[nH]c2ccccc12 [[TrpOPr][IBU], L-tryptophan propyl ester ibuprofenate] |  |  | 319.22 μg cm^−2 | 12.42% |  | 22.72 μg cm^−2 | 0.208 | 2.179 min | 595.41 ± 76.32 μg IBU per g skin |  | +1.044 | 9.396 ± 0.027 g dm^−3 | 4.577 ± 0.037 g IBU per dm^3 | 4418.6 ×10⁻⁶ cm/s |  | 219.3 °C |  |
| CC(C)Cc1ccc(C(C)C(=O)O)cc1.CCCOC(=O)[C@@H](N)Cc1ccc(O)cc1 [[TyrOPr][IBU], L-tyrosine propyl ester ibuprofenate] |  |  | 284.27 μg cm^−2 | 9.51% |  | 25.57 μg cm^−2 | 0.229 | 2.133 min | 609.35 ± 106.07 μg IBU per g skin |  | +1.055 | 8.569 ± 0.022 g dm^−3 | 4.188 ± 0.065 g IBU per dm^3 | 4971.7 ×10⁻⁶ cm/s |  | 209.4 °C | 148.1 °C |
| L-histidine propyl ester bis(ibuprofenate) [[HisOPr][IBU]] |  |  | 335.13 μg cm^−2 | 7.90% | 21.33 μg IBU per cm^2 h | 21.33 μg cm^−2 | 0.192 | 2.141 min |  |  | +0.963 |  |  | 4143.9 ×10⁻⁶ cm/s |  | 212.5 °C | 157.5 °C |
